Laboratory results from ChEMBL document CHEMBL1121489, “6-(Substituted-amino)-4H-s-triazolo[4,3-a][1,4]benzodiazepines and 4-(substituted-amino)-6H-s-triazolo[4,3-a][1,4]benzodiazepines with potential antianxiety activity” (1980).

Tests used:
Format in all cases: functional
Mus musculus [1] = species: Mus musculus; experiment: Effect on loss of traction (Tr) in Carworth farms male albino mice
Summary of the method: (§1)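 Male albino CF-1 mice (18–22 g). Compounds were dissolved or suspended in 0.25% aqueous methylcellulose and given ip to groups of four or six mice per dose, at multiple dose levels spaced 0.3 log apart. ED50 values were calculated by the Spearman–Karber method.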

Mus musculus [2] = species: Mus musculus; experiment: Effect on pentylenetetrazole-induced clonic convulsions (P) in Carworth farms male albino mice; summary of the method: as §1
Mus musculus [3] = species: Mus musculus; experiment: Effect on antagonism of nicotine-induced tonic-extensor convulsions (TE) in Carworth farms male albino mice; summary of the method: as §1
Mus musculus [4] = species: Mus musculus; experiment: Effect on bicuculline-induced tonic-extensor convulsions (B) in Carworth farms male albino mice; summary of the method: as §1
Mus musculus [5] = species: Mus musculus; experiment: Effect on potentiation of gamma-butyrolactone-induced sleep (gamma-B) in Carworth farms male albino mice; summary of the method: as §1
Mus musculus [6] = species: Mus musculus; experiment: Effect on antagonism of nicotine-induced death (D) in Carworth farms male albino mice; summary of the method: as §1
Mus musculus [7] = species: Mus musculus; experiment: Effect on prolongation of hypoxic survival time (HS) in Carworth farms male albino mice; summary of the method: as §1
Mus musculus [8] = species: Mus musculus; experiment: Effect on antagonism of nicotine-induced tonic-extensor convulsions (TE) in Carworth farms male albino mice.; summary of the method: as §1
Mus musculus [9] = species: Mus musculus; experiment: Effect on bicuculline-induced tonic-extensor convulsions (B) in Carworth farms male albino mice.
Summary of the method: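 CF-1 male albino mice, 18–22 g. Unless otherwise indicated, compounds were dissolved or suspended in 0.25% aqueous methylcellulose and given ip to groups of 4 or 6 mice per dose. Several dose levels were spaced at 0.3 log intervals. ED50 was calculated by the Spearman–Karber method.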

## Cc1nnc2n1-c1ccc(Cl)cc1CN=C2N1CCOCC1
Mus musculus [1]
  ED50: > 100 mg/kg
Mus musculus [2]
  ED50: 40 mg/kg
Mus musculus [3]
  ED50: > 100 mg/kg
Mus musculus [4]
  ED50: > 50 mg/kg
Mus musculus [5]
  ED50: > 50 mg/kg

## Cc1nnc2n1-c1ccc(Cl)cc1C(N1CCCCC1)=NC2
Mus musculus [1]
  ED50: 0.3 mg/kg
Mus musculus [2]
  ED50: 1.1 mg/kg
Mus musculus [6]
  ED50: 0.4 mg/kg
Mus musculus [3]
  ED50: 0.4 mg/kg
Mus musculus [4]
  ED50: 0.7 mg/kg
Mus musculus [5]
  ED50: 0.9 mg/kg
Mus musculus [7]
  ED50: 0.3 mg/kg

## Cc1nnc2n1-c1ccc(Cl)cc1CN=C2N1CCCCCC1
Mus musculus [1]
  ED50: > 100 mg/kg
Mus musculus [3]
  ED50: > 100 mg/kg

## Cc1nnc2n1-c1ccc(Cl)cc1C(N1CCCCCC1)=NC2
Mus musculus [1]
  ED50: > 100 mg/kg
Mus musculus [6]
  ED50: > 100 mg/kg
Mus musculus [3]
  ED50: > 100 mg/kg

## Cc1nnc2n1-c1ccc(Cl)cc1C(N1CCOCC1)=NC2
Mus musculus [1]
  ED50: > 100 mg/kg
Mus musculus [6]
  ED50: 71 mg/kg
Mus musculus [3]
  ED50: 80 mg/kg

## Cc1nnc2n1-c1ccc(Cl)cc1C(N1CCN(c3ccccc3)CC1)=NC2
Mus musculus [1]
  ED50: > 100 mg/kg
Mus musculus [6]
  ED50: > 100 mg/kg
Mus musculus [3]
  ED50: > 100 mg/kg

## Cc1nnc2n1-c1ccc(Cl)cc1CN=C2N1CCCCC1
Mus musculus [1]
  ED50: > 100 mg/kg
Mus musculus [8]
  ED50: > 100 mg/kg

## Cc1nnc2n1-c1ccc(Cl)cc1CN=C2N1CCN(C)CC1
Mus musculus [1]
  ED50: > 100 mg/kg
Mus musculus [2]
  ED50: > 50 mg/kg
Mus musculus [3]
  ED50: > 100 mg/kg
Mus musculus [4]
  ED50: > 50 mg/kg
Mus musculus [5]
  ED50: 40 mg/kg
Mus musculus [7]
  ED50: 40 mg/kg

## Cc1nnc2n1-c1ccc(Cl)cc1C(N1CCCC1)=NC2
Mus musculus [1]
  ED50: > 100 mg/kg
Mus musculus [2]
  ED50: > 50 mg/kg
Mus musculus [6]
  ED50: 18 mg/kg
Mus musculus [3]
  ED50: 18 mg/kg
Mus musculus [4]
  ED50: > 50 mg/kg
Mus musculus [5]
  ED50: 7.4 mg/kg
Mus musculus [7]
  ED50: > 50 mg/kg

## Cc1nnc2n1-c1ccc(Cl)cc1C(c1ccccc1)=NC2 [ALPRAZOLAM]
Mus musculus [1]
  ED50: 0.6 mg/kg
Mus musculus [2]
  ED50: 0.1 mg/kg
Mus musculus [6]
  ED50: 0.02 mg/kg
Mus musculus [3]
  ED50: 0.02 mg/kg
Mus musculus [4]
  ED50: 0.2 mg/kg
Mus musculus [5]
  ED50: 0.08 mg/kg
Mus musculus [7]
  ED50: 0.2 mg/kg

## CN1C(=O)CN=C(c2ccccc2)c2cc(Cl)ccc21 [DIAZEPAM]
Mus musculus [1]
  ED50: 7 mg/kg
Mus musculus [2]
  ED50: 0.1 mg/kg
Mus musculus [6]
  ED50: 0.28 mg/kg
Mus musculus [3]
  ED50: 0.28 mg/kg
Mus musculus [4]
  ED50: 2.6 mg/kg
Mus musculus [5]
  ED50: 0.035 mg/kg
Mus musculus [7]
  ED50: 0.2 mg/kg

## CCCCCCNC1=NCc2nnc(C)n2-c2ccc(Cl)cc21
Mus musculus [1]
  ED50: > 100 mg/kg
Mus musculus [6]
  ED50: > 100 mg/kg
Mus musculus [3]
  ED50: > 100 mg/kg

## Cc1nnc2n1-c1ccc(Cl)cc1C(N1CCN(C)CC1)=NC2
Mus musculus [1]
  ED50: > 100 mg/kg
Mus musculus [6]
  ED50: > 100 mg/kg
Mus musculus [3]
  ED50: > 100 mg/kg

## Cc1nnc2n1-c1ccc(Cl)cc1C(N1CCN(CCO)CC1)=NC2
Mus musculus [1]
  ED50: > 100 mg/kg
Mus musculus [6]
  ED50: > 100 mg/kg
Mus musculus [3]
  ED50: > 100 mg/kg

## Cc1nnc2n1-c1ccc(Cl)cc1CN=C2N1CCCC1
Mus musculus [1]
  ED50: > 6 mg/kg
Mus musculus [3]
  ED50: > 6 mg/kg
Mus musculus [9]
  ED50: > 6 mg/kg
Mus musculus [5]
  ED50: > 6 mg/kg
